Data as given in ChEMBL document CHEMBL4622996, “Discovery of Vixotrigine: A Novel Use-Dependent Sodium Channel Blocker for the Treatment of Trigeminal Neuralgia” (ACS Med Chem Lett, 2020).

Tests used:
[1] = Free plasma concentration in complete Freund's adjuvant-induced rat model at 1 mg/kg, po measured after 1 hr; type: ADME, organism-based; conditions: in vivo
[2] = Tmax in rat at 3 mg/kg, po; type: ADME, organism-based; conditions: in vivo
[3] = Toxicity in rat assessed as sedation by measuring spontaneous locomotor activity at 100 to 300 mg/kg, po; type: organism-based; conditions: in vivo
Outline: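 Male rats, spontaneous locomotor activity test; oral doses 60, 100 or 300 mg/kg given 30 min before the session; plasma sampled 60 min postdose at 60 mg/kg.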

[4] = Volume of distribution in steady state in dog at 0.5 mg/kg, iv; type: ADME, organism-based, Canis lupus familiaris; conditions: in vivo, read-out: Vdss
[5] = biological target: T1, Sodium channel protein type 3 subunit alpha (Homo sapiens, UniProt Q9NY46); assay: Inhibition of Nav1.3 (unknown origin) expressed in HEK293 cells assessed as 15% inhibition of sodium current incubated for 3 to 3.5 mins by electrophysiology assay; type: cell-based
Outline: (§1)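 HEK293 cells stably expressing NaV1.3, grown in DMEM-F12 with 10% FBS at 37 °C, dissociated at 50–70% confluency; IonWorksHT planar patch clamp at 21–23 °C, amphotericin perforated access; intracellular K-gluconate 100, KCl 40, MgCl2 3.2, EGTA 3, HEPES 5 mM, pH 7.3.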
Target sequence in this assay (Q9NY46 whole entry, looked up): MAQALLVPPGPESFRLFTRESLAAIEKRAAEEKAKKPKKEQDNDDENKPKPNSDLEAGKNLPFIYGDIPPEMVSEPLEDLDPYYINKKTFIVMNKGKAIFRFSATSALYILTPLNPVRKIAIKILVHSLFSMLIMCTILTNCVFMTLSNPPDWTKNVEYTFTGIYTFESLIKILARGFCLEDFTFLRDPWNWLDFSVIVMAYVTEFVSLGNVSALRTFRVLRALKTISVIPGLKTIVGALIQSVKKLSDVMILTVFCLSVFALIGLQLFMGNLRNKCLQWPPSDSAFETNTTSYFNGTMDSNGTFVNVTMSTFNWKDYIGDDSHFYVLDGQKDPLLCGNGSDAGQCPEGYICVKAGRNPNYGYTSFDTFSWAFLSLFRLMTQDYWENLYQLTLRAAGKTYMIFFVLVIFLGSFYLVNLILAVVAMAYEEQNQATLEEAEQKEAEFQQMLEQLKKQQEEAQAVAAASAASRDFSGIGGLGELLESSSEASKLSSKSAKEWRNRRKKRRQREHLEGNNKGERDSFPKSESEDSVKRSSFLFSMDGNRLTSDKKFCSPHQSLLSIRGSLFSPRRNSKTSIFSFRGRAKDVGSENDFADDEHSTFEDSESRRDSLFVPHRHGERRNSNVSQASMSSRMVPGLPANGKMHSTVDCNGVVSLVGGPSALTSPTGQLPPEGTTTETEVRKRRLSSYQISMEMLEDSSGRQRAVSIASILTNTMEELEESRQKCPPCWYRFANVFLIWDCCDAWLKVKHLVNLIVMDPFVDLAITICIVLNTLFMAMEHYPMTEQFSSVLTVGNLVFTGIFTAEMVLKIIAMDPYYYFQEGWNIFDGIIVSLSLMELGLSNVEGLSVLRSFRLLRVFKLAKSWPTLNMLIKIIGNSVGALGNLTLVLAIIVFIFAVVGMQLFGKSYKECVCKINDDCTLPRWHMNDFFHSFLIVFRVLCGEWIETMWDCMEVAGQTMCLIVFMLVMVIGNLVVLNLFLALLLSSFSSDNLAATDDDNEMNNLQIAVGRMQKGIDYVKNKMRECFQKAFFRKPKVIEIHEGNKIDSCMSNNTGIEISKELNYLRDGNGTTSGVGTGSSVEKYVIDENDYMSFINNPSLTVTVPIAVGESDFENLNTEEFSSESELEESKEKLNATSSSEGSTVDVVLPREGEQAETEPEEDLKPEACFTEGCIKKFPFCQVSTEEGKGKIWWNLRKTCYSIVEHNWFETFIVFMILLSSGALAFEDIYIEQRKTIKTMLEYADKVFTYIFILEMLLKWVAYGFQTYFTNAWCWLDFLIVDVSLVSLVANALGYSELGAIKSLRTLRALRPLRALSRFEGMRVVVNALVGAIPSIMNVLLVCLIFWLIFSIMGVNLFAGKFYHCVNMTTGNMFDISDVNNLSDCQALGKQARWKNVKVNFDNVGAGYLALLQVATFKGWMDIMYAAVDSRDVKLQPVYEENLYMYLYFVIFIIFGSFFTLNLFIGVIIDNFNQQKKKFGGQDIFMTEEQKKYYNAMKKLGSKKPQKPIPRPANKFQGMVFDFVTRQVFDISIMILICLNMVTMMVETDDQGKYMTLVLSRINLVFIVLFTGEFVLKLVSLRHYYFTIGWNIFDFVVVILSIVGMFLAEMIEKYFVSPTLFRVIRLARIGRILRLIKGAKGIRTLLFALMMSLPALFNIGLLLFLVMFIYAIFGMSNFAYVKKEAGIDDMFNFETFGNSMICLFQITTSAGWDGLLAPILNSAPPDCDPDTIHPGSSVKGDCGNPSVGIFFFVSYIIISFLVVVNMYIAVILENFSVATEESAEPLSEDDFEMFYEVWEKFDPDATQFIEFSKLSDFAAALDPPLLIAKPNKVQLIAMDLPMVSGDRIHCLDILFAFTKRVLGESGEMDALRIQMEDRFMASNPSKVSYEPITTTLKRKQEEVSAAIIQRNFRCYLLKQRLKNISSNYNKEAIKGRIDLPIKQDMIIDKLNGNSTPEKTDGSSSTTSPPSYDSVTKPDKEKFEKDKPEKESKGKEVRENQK

[6] = biological target: T1, Sodium channel protein type 3 subunit alpha; assay: Inhibition of Nav1.3 (unknown origin) expressed in HEK293 cells assessed as inhibition of sodium current incubated for 3 to 3.5 mins by electrophysiology assay; type: cell-based; outline: as §1
Target sequence in this assay (Q9NY46 whole entry): as the sequence (Q9NY46 whole entry, looked up) above

[7] = biological target: T2, Solute carrier family 22 member 6 (Homo sapiens, UniProt Q4U2R8); assay: Inhibition of OAT1 (unknown origin)
T2 sequence (Q4U2R8 whole entry): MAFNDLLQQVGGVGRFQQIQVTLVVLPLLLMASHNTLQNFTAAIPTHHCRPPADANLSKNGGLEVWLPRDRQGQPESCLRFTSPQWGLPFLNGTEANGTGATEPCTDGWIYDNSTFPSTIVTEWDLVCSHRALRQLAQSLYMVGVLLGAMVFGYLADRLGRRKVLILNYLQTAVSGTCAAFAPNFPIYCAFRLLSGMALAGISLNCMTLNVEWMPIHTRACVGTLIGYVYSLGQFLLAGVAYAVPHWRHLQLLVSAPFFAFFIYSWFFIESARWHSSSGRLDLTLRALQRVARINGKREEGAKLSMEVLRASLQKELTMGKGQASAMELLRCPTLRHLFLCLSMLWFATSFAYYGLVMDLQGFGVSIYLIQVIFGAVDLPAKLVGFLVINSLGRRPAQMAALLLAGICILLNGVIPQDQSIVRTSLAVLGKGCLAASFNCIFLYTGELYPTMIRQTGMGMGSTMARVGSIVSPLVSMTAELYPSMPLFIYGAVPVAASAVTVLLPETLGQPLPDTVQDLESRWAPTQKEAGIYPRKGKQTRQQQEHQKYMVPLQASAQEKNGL

[8] = Apparent permeability in dog MDCK cells at pH 7.4; type: ADME, cell-based, Canis lupus familiaris
Outline: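 MDCK cell monolayer permeability measured at pH 7.4, reported as apparent permeability in nm/s.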

Cytochrome P450 2B6 = biological target: T3, Cytochrome P450 2B6 (Homo sapiens, UniProt P20813); assay: Inhibition of CYP2B6 (unknown origin); type: ADME
T3 sequence (P20813 whole entry): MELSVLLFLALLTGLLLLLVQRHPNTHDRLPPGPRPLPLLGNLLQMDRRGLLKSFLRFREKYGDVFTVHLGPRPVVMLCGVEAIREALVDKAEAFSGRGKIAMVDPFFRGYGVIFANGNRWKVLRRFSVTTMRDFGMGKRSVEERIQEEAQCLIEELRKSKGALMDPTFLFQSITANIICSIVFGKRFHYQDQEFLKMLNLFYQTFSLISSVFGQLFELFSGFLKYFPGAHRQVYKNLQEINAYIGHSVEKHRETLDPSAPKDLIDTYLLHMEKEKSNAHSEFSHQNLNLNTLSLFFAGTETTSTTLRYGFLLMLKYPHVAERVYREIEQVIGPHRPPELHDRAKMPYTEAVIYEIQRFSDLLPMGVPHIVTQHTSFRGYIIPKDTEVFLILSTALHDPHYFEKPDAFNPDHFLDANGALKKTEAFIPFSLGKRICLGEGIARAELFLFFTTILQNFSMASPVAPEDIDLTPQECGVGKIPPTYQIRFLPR

Cytochrome P450 2C9 = Cytochrome P450 2C9 (Homo sapiens, UniProt P11712); assay: Inhibition of CYP2C9 (unknown origin); type: ADME
[9] = biological target: T4, Amine oxidase [flavin-containing] B (Homo sapiens, UniProt P27338); assay: Inhibition of MAO-B (unknown origin)
T4 sequence (P27338 whole entry): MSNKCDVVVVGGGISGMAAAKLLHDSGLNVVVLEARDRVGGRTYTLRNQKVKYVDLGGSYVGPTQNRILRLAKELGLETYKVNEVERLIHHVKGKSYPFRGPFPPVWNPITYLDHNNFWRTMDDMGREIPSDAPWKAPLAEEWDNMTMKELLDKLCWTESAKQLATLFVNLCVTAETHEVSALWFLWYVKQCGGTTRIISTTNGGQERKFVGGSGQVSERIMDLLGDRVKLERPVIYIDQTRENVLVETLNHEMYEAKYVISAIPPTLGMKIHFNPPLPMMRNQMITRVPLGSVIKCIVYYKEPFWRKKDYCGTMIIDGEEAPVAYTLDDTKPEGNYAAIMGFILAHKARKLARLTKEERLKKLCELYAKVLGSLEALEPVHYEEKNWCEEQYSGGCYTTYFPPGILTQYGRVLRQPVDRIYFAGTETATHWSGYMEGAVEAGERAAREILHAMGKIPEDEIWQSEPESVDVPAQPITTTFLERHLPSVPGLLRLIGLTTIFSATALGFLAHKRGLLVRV
Outline: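 MAO-B inhibition measured in human liver microsomes, reported as pIC50.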

Sequence of Cytochrome P450 2C9 (P11712 whole entry): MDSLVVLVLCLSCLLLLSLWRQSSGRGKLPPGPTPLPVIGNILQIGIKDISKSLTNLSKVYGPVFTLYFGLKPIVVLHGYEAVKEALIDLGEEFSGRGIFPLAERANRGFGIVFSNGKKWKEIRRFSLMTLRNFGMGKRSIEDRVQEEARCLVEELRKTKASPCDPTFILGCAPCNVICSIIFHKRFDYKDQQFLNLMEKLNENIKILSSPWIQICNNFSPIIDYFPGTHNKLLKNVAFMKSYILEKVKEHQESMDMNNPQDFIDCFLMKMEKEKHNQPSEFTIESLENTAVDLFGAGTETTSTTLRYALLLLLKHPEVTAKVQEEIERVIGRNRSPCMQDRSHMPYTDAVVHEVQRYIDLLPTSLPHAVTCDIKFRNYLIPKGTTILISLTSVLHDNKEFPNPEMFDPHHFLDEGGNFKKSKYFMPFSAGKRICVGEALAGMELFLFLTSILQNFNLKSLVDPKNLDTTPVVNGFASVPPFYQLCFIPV

Cp(f) [1]: 7.8 ng/mL | Tmax [2]: 30 min | Vd [4]: 2 L/kg | log(activity) [5]: -5.5 | IC50 [6]: 63.1 µM | inhibition (INH) [7]: Not Active | Papp [8]: 38.6 ×10⁻⁶ cm/s | IC50 (Cytochrome P450 2B6): 31 µM | IC50 (Cytochrome P450 2C9): > 100 µM | IC50 [9]: 0.00398 µM
Structure (SMILES): Cl.NC(=O)[C@@H]1CC[C@H](c2ccc(OCc3ccccc3F)cc2)N1 [RAXATRIGINE HYDROCHLORIDE]
Activity [3]: Toxic
